Test results reported in paper PMC5970367 (Chembiochem : a European journal of chemical biology, 2017).
Read-outs that look alike come from different tables or passages of the source.

Legend:
[1] = tested on: fluorescein-labelled SLIIb; assay: Reaction rates monitored by agarose gel electrophoresis; assay type: biochemical, hepatitis C virus; conditions: addition of complex to SLIIb
[2] = tested on: 5′-fluorescein labeled HCV SLIIb; assay: Reaction kinetics via fluorescence; assay type: biochemical, hepatitis C virus; conditions: pseudo Michaelis-Menten, catalytic efficiency
In short: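 Copper–peptide complexes were formed at 1.1:1 peptide:Cu. Each complex was added to 333 nM 5′-fluorescein-SLIIb with 1 mM ascorbic acid and 1 mM H2O2 in 20 mM HEPES (pH 7.4, 100 mM NaCl) at 25 °C. Fluorescence loss was followed at ex 491/em 518 nm and converted to RNA concentration by a calibration curve. Initial velocities were plotted against catalyst concentration and fit to Michaelis–Menten to give KM and kcat. Values are the mean of ≥3 trials.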

[3] = tested on: fluorescein-labeled IRES SLIIb; assay: Time-dependent MALDI-TOF mass spectrometry of SLIIb cleavage; assay type: biochemical, hepatitis C virus; conditions: for Initial Rate (%Overhang/min), 2′, 3′-cPO4: overhang 2′,3′-cyclic phosphates; for Initial Rate (%Overhang/min), 2′, 3′-cPO4 / Initial Rate (%Overhang/min), 3′-AL / Initial Rate (%Overhang/min), 3′-OH / Initial Rate (%Overhang/min), 3′-PO4 / Initial Rate (%Overhang/min), 3′-PGA / Initial Rate (%Overhang/min), 3′-PG / Initial Rate (%Overhang/min), 5′-AL / Initial Rate (%Overhang/min), 5′-GemDiol / Initial Rate (%Overhang/min), 5′-OH / Initial Rate (%Overhang/min), 5′-PO4 / Initial Rate (%Overhang/min), 5′-PPA: MALDI-TOF time dependence; for Initial Rate (%Overhang/min), 3′-AL: overhang 3′-aldehyde; for Initial Rate (%Overhang/min), 3′-OH: overhang 3′-hydroxyl; for Initial Rate (%Overhang/min), 3′-PO4: overhang 3′-phosphates; for Initial Rate (%Overhang/min), 3′-PGA: overhang 3′-phosphoglycaldehyde; for Initial Rate (%Overhang/min), 3′-PG: overhang 3′-phosphoglycolate; for Initial Rate (%Overhang/min), 5′-AL: overhang 5′-aldehyde; for Initial Rate (%Overhang/min), 5′-GemDiol: overhang 5′-geminal diol; for Initial Rate (%Overhang/min), 5′-OH: overhang 5′-hydroxyl; for Initial Rate (%Overhang/min), 5′-PO4: overhang 5′-phosphate; for Initial Rate (%Overhang/min), 5′-PPA: overhang 5′-phosphopropenal; for Relative Initial Rate (Normalized Intensity/min × 1000), position A6 / Relative Initial Rate (Normalized Intensity/min × 1000), position A15 / Relative Initial Rate (Normalized Intensity/min × 1000), position A19 / Relative Initial Rate (Normalized Intensity/min × 1000), position A27 / Relative Initial Rate (Normalized Intensity/min × 1000), position A30 / Relative Initial Rate (Normalized Intensity/min × 1000), position C10 / Relative Initial Rate (Normalized Intensity/min × 1000), position C33 / Relative Initial Rate (Normalized Intensity/min × 1000), position G5 / Relative Initial Rate (Normalized Intensity/min × 1000), position G9 / Relative Initial Rate (Normalized Intensity/min × 1000), position G11 / Relative Initial Rate (Normalized Intensity/min × 1000), position G28 / Relative Initial Rate (Normalized Intensity/min × 1000), position U12 / Relative Initial Rate (Normalized Intensity/min × 1000), position U14 / Relative Initial Rate (Normalized Intensity/min × 1000), position U25 / Relative Initial Rate (Normalized Intensity/min × 1000), position U26 / Relative Initial Rate (Normalized Intensity/min × 1000), position U29 / Relative Initial Rate (Normalized Intensity/min × 1000), position U31: 10 μM SLIIb, 10 μM copper-peptide
In short: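 Reactions contained 10 μM Fl-SLIIb, 10 μM Cu–peptide, 1 mM ascorbate and 1 mM H2O2, and were sampled at 2–180 min. They were quenched on ice, C18-desalted, and analysed by negative-ion reflectron MALDI-TOF (HPA/ammonium citrate matrix, ≥1000 shots). Peaks with m/z >1500 and S/N >5 were assigned against expected product masses. Products were summed per overhang type and expressed as a fraction at each time point. Initial rate was taken from the linear region (first ~40 min).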

[4] = tested on: 5′-fluorescein labeled HCV SLIIb; conditions: pseudo Michaelis-Menten, fluorescence, cited from earlier work

Substance	kcat/KM [2] [M⁻¹ s⁻¹]	Initial Rate (%Overhang/min), 2′, 3′-cPO4 [3] [%Overhang/min]	Initial Rate (%Overhang/min), 3′-AL [3] [%Overhang/min]	Initial Rate (%Overhang/min), 3′-OH [3] [%Overhang/min]	Initial Rate (%Overhang/min), 3′-PO4 [3] [%Overhang/min]	Initial Rate (%Overhang/min), 3′-PGA [3] [%Overhang/min]	Initial Rate (%Overhang/min), 3′-PG [3] [%Overhang/min]	Initial Rate (%Overhang/min), 5′-AL [3] [%Overhang/min]	Initial Rate (%Overhang/min), 5′-GemDiol [3] [%Overhang/min]	Initial Rate (%Overhang/min), 5′-OH [3] [%Overhang/min]	Initial Rate (%Overhang/min), 5′-PO4 [3] [%Overhang/min]	Initial Rate (%Overhang/min), 5′-PPA [3] [%Overhang/min]	Relative Initial Rate (Normalized Intensity/min × 1000), position A6 [3]	Relative Initial Rate (Normalized Intensity/min × 1000), position A15 [3]	Relative Initial Rate (Normalized Intensity/min × 1000), position A19 [3]	Relative Initial Rate (Normalized Intensity/min × 1000), position A27 [3]	Relative Initial Rate (Normalized Intensity/min × 1000), position A30 [3]	Relative Initial Rate (Normalized Intensity/min × 1000), position C10 [3]	Relative Initial Rate (Normalized Intensity/min × 1000), position C33 [3]	Relative Initial Rate (Normalized Intensity/min × 1000), position G5 [3]	further results
GGHKRFK-Cu [11-Cu]	367																				precipitation from solution on addition to SLIIb [1]: significant precipitation
GGHYRFA-Cu [7-Cu]	417	0.1 ± 0.1	0.8 ± 0.1	0.4 ± 0.1	0.1 ± 0.1	0.6 ± 0.2	0.2 ± 0.1	1.5 ± 0.5	0.2 ± 0.1	1.1 ± 0.2	0.5 ± 0.2	0.5 ± 0.1	- ^a	- ^a	0.8 ± 0.4 Normalized Intensity/min × 1000	- ^a	1.0 ± 0.4 Normalized Intensity/min × 1000	- ^a	- ^a	- ^a	Relative Initial Rate (Normalized Intensity/min × 1000), position G9 [3]: <1 Normalized Intensity/min × 1000; Relative Initial Rate (Normalized Intensity/min × 1000), position G11 [3]: 1.6 ± 0.7 Normalized Intensity/min × 1000; Relative Initial Rate (Normalized Intensity/min × 1000), position G28 [3]: - ^a; Relative Initial Rate (Normalized Intensity/min × 1000), position U12 [3]: <1 Normalized Intensity/min × 1000; Relative Initial Rate (Normalized Intensity/min × 1000), position U14 [3]: - ^a; Relative Initial Rate (Normalized Intensity/min × 1000), position U25 [3]: <1 Normalized Intensity/min × 1000; Relative Initial Rate (Normalized Intensity/min × 1000), position U26 [3]: <1 Normalized Intensity/min × 1000; Relative Initial Rate (Normalized Intensity/min × 1000), position U29 [3]: 2.9 ± 0.6 Normalized Intensity/min × 1000; Relative Initial Rate (Normalized Intensity/min × 1000), position U31 [3]: - ^a
GGHYRFK-Cu [3-Cu]	23.3	0.7 ± 0.3	0.8 ± 0.1	1.1 ± 0.5	0.4 ± 0.1	0.3 ± 0.1	0.2 ± 0.1	0.7 ± 0.1	0.3 ± 0.1	2.0 ± 0.6	0.4 ± 0.1	0.3 ± 0.1	- ^a	- ^a	- ^a	- ^a	- ^a	- ^a	- ^a	- ^a	Relative Initial Rate (Normalized Intensity/min × 1000), position G9 [3]: 1.4 ± 0.3 Normalized Intensity/min × 1000; Relative Initial Rate (Normalized Intensity/min × 1000), position G11 [3]: - ^a; Relative Initial Rate (Normalized Intensity/min × 1000), position G28 [3]: 1.0 ± 0.5 Normalized Intensity/min × 1000; Relative Initial Rate (Normalized Intensity/min × 1000), position U12 [3]: 1.2 ± 0.7 Normalized Intensity/min × 1000; Relative Initial Rate (Normalized Intensity/min × 1000), position U14 [3]: 1.2 ± 0.1 Normalized Intensity/min × 1000; Relative Initial Rate (Normalized Intensity/min × 1000), position U25 [3]: - ^a; Relative Initial Rate (Normalized Intensity/min × 1000), position U26 [3]: - ^a; Relative Initial Rate (Normalized Intensity/min × 1000), position U29 [3]: - ^a; Relative Initial Rate (Normalized Intensity/min × 1000), position U31 [3]: - ^a
GGHYrFK-Cu [1-Cu]																					Km ([4]; ref 4b): 0.8 ± 0.1 µM; kcat ([4]; ref 4b): 0.00883 ± 0.00033 s⁻¹; kcat/KM ([4]; ref 4b): 11000 M⁻¹ s⁻¹
GGhyrfk-Cu [2-Cu]																					Km ([4]; ref 4d): 7.9 ± 1.2 µM; kcat ([4]; ref 4d): 0.00233 ± 0.00017 s⁻¹; kcat/KM ([4]; ref 4d): 300 M⁻¹ s⁻¹
